Assay results from ChEMBL document CHEMBL1833812, “Synthesis, biological evaluation, and automated docking of constrained analogues of the opioid peptide H-Dmt-D-Ala-Phe-Gly-NH₂ using the 4- or 5-methyl substituted 4-amino-1,2,4,5-tetrahydro-2-benzazepin-3-one scaffold” (J Med Chem, 2011).

Experiments:
[1] = biological target: Delta-type opioid receptor (Rattus norvegicus, UniProt P33533); test: Displacement of [3H]Ile-deltorphin-2 from rat brain delta-type opioid receptor by liquid scintillation counting
Outline: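 Wistar male rat (250–300 g) brain membranes, 0.2–0.4 mg protein/tube, 2 nM [3H]Ile5,6-deltorphin-2 plus 0.25 mg BSA/tube, competitor 10^-11–10^-5 M, 50 mM Tris-HCl pH 7.4, 45 min at 35 °C. GF/B filtration, ice-cold Tris washes, scintillation counting. Nonspecific binding with 10 μM naloxone; duplicates, one/two-site competition fit for Ki.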

[2] = species: Rattus norvegicus; test: Selectivity ratio of Ki of rat brain delta-type opioid receptor to Ki of rat brain Mu-type opioid receptor
[3] = biological target: Mu-type opioid receptor (Rattus norvegicus) (UniProt P33535); test: Agonist activity at rat brain Mu-type opioid receptor assessed as [35S]GTPgammaS binding by liquid scintillation counting relative to control; type: functional
Outline: (§1)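 Rat brain membranes (15 μg protein/tube) with 0.05 nM [35S]GTPγS and opioids 10^-10–10^-5 M, plus 30 μM GDP, 100 mM NaCl, 3 mM MgCl2, 1 mM EGTA in 50 mM Tris-HCl pH 7.4, 60 min at 30 °C. Started by protein, stopped with ice-cold buffer and GF/B filtration, scintillation counted. Nonspecific binding with 10 μM unlabeled GTPγS; stimulation as % of specific binding over basal (no opioid).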

[4] = biological target: T1, Mu-type opioid receptor (Rattus norvegicus, UniProt P33535); test: Displacement of [3H]DAMGO from rat brain Mu-type opioid receptor by liquid scintillation counting
Outline: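 Wistar male rat (250–300 g) brain membrane homogenate, 0.2–0.4 mg protein/tube, with 0.5 nM [3H]DAMGO and competitor 10^-11–10^-5 M in 50 mM Tris-HCl pH 7.4, 1 h at 25 °C. Stopped by GF/C filtration, ice-cold Tris washes, scintillation counted. Nonspecific binding with 10 μM naloxone; duplicate runs, one/two-site competition fit for Ki.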

[5] = biological target: T1, Mu-type opioid receptor; test: Agonist activity at rat brain mu-opioid receptor assessed as [35S]GTPgammaS binding by liquid scintillation counting; type: functional; outline: as §1
[6] = biological target: Mu-type opioid receptor (Homo sapiens, UniProt P35372); test: Agonist activity at Mu-type opioid receptor; type: functional
[7] = biological target: Mu-type opioid receptor (Cavia porcellus, UniProt P97266); test: Agonist activity at guinea pig ileum Mu-type opioid receptor; type: functional, tissue-based
[8] = biological target: Delta-type opioid receptor (Homo sapiens, UniProt P41143); test: Agonist activity at delta-type opioid receptor; type: functional
Delta-type opioid receptor (Homo sapiens, UniProt P41143), sequence (P41143 whole entry): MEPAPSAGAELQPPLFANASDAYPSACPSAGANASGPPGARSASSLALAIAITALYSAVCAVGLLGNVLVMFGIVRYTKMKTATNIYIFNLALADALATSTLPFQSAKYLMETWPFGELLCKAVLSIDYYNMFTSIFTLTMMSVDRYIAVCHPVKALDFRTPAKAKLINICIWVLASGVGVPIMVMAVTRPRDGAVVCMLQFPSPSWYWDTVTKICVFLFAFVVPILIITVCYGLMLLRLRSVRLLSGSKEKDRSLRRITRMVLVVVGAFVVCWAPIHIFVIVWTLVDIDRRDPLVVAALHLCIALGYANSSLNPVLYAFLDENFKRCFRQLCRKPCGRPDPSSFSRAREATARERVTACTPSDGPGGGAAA

T1 sequence (P33535 whole entry): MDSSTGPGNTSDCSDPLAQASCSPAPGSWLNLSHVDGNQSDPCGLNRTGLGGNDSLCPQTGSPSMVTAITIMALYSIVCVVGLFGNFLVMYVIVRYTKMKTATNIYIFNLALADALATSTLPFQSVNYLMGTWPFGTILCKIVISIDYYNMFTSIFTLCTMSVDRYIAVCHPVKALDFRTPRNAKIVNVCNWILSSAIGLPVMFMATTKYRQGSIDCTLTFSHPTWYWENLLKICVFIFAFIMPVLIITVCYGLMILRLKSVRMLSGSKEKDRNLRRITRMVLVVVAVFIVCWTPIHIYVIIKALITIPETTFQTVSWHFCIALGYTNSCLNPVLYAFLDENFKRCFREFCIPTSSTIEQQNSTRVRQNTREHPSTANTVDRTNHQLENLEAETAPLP
Mu-type opioid receptor (Rattus norvegicus), sequence (P33535 whole entry): as above
Delta-type opioid receptor (Rattus norvegicus, UniProt P33533), sequence (P33533 whole entry): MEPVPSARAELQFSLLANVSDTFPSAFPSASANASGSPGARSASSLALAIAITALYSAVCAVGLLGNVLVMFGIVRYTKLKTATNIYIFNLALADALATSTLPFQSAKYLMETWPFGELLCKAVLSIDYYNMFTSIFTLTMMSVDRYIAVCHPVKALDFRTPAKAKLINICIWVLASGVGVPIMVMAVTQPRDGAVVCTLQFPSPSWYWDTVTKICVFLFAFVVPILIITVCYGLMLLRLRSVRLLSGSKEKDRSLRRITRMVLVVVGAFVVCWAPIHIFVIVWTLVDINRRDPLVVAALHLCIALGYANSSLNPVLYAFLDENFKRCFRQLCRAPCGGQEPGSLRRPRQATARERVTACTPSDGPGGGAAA
Mu-type opioid receptor (Homo sapiens, UniProt P35372), sequence (P35372 whole entry): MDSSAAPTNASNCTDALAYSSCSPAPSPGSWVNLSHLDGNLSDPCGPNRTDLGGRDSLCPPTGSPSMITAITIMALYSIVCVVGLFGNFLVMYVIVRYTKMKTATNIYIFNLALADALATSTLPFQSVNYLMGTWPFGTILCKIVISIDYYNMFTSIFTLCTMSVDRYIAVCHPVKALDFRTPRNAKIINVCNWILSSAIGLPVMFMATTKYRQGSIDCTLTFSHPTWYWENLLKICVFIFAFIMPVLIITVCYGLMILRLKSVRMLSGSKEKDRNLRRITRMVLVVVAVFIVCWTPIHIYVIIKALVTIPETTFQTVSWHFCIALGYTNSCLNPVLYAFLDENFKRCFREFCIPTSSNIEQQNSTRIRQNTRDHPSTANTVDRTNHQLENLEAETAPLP
Mu-type opioid receptor (Cavia porcellus, UniProt P97266), sequence (P97266 whole entry): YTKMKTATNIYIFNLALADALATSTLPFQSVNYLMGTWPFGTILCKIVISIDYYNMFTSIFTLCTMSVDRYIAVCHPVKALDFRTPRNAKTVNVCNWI

Row | Compound | Ki [1] [nM] | Ratio Ki [2] | Emax [3] [%] | Ki [4] [nM] | EC50 [5] [nM] | IC50 [6] [nM] | IC50 [7] [nM] | IC50 [8] [nM]
1 | Cc1cc(O)cc(C)c1C[C@H](N)C(=O)N[C@H](C)C(=O)N[C@H]1Cc2ccccc2CN(CC(N)=O)C1=O | 2.4 | 51 | 161 | 0.047 | 18 |  |  | 
2 | Cc1cc(O)cc(C)c1C[C@H](N)C(=O)N[C@H](C)C(=O)N[C@H]1C(=O)N(CC(N)=O)Cc2ccccc2[C@@H]1C | 24 | 960 | 149 | 0.025 | 9.3 |  |  | 
3 | C[C@H](C(=O)NC1Cc2ccccc2CN(CC(N)=O)C1=O)N1Cc2cc(O)ccc2CC(N)C1=O (some centres undefined) |  |  |  |  |  | 20.8 | 3.64 | 
4 | Cc1cc(O)cc(C)c1C[C@H](N)C(=O)N[C@H](C)C(=O)N[C@H]1C(=O)N(CC(N)=O)Cc2ccccc2[C@H]1C | 490 | 1220 | 167 | 0.4 | 184 |  |  | 
5 | Cc1cc(O)cc(C)c1C[C@H](N)C(=O)N[C@H](C)C(=O)N[C@@H]1Cc2ccccc2CN(CC(N)=O)C1=O | 337 | 1020 | 178 | 0.33 | 64.2 |  |  | 
6 | Cc1cc(O)cc(C)c1C[C@H](N)C(=O)N[C@H](C)C(=O)N[C@]1(C)Cc2ccccc2CN(CC(N)=O)C1=O | 63 | 210 | 154 | 0.3 | 288 |  |  | 
7 | Cc1cc(O)cc(C)c1C[C@H](N)C(=O)N[C@H](C)C(=O)N[C@@]1(C)Cc2ccccc2CN(CC(N)=O)C1=O | 859 | 187 | 159 | 4.6 | 941 |  |  | 
8 | Cc1cc(O)cc(C)c1C[C@H](N)C(=O)N[C@H](C)C(=O)N[C@@H]1C(=O)N(CC(N)=O)Cc2ccccc2[C@@H]1C | 1.7 | 68 | 191 | 0.025 | 36 |  |  | 
9 | Cc1cc(O)cc(C)c1C[C@H](N)C(=O)N[C@H](C)C(=O)N[C@@H]1C(=O)N(CC(N)=O)Cc2ccccc2[C@H]1C | 720 | 51 | 130 | 14 | 685 |  |  | 
10 | C[C@@H](NC(=O)[C@@H](N)Cc1ccc(O)cc1)C(=O)NC1Cc2ccccc2CN(CC(=O)N[C@@H](Cc2ccc(O)cc2)C(=O)N2CCC[C@H]2C(=O)N[C@@H](CO)C(N)=O)C1=O (some centres undefined) |  |  |  |  |  | 11 |  | 17.4
